In ChEMBL document CHEMBL3124940, “Design, synthesis and biological evaluation of D-ring opened galantamine analogs as multifunctional anti-Alzheimer agents” (Eur J Med Chem, 2014):
Activity calls are given as the source filed them. No cut-off for these calls is given here.

Experiments:
Rattus norvegicus [1] = experiment: Toxicity in Wistar rat scopolamine-induced cognition impairment model assessed as change in movement at 1 umol/100 g body weight, ip; assay type: organism-based; settings: in vivo
Summary of the method: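 60-day-old female Wistar rats were trained in an eight-arm radial maze to no errors in under 60 s on 3 consecutive days; each rat served as its own control. Compound in saline was given i.p., then scopolamine (0.05 mg/100 g, saline, i.p.) 5 min later. Errors plus baits not found after 10 min and total searching time were recorded before and 20, 60 and 120 min after scopolamine; n = 14, mean ± SEM.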

Cholinesterase = Cholinesterase (Equus caballus, UniProt P81908); experiment: Inhibition of equine serum BChE using butyrylthiocholine iodide as substrate preincubated for 5 mins followed by substrate addition measured after 5 mins by Ellman's method
Summary of the method: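 Ellman's method with equine serum BChE and butyrylthiocholine iodide; DTNB read-out at 412 nm, 25 °C. Phosphate buffer pH 8.0. At least five concentrations (normally 10^-4 to 10^-9 M), each in triplicate, to build the inhibition curve. Data are means of at least three determinations.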

[2] = Selectivity ratio of IC50 for electric eel AChE to IC50 for equine serum BChE
Summary of the method: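 AChE is electric eel Type VI-S with acetylthiocholine; BChE is equine serum with butyrylthiocholine. At least five concentrations, each in triplicate. Ratio = IC50(AChE)/IC50(BChE).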

[3] = Induction of nitric oxide release in PBS at 100 uM at pH 7.4 after 24 hrs by Griess method relative to control; assay type: physicochemical; settings: buffer, pH 7.4, 24 h
Summary of the method: (§1)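 Test compound at 100 µM in phosphate buffer pH 7.4, alone or with 90 µL rat serum added, incubated 37 °C for 24 h. Griess reagent added, then 30 min at 37 °C with gentle shaking; absorbance read at 540 nm and blank-corrected. Nitrite quantified against an NaNO2 calibration curve and expressed as % of a theoretical 1 mol NO per mol nitrate; n = 3.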

Rattus norvegicus [4] = experiment: Antialzheimer activity in Wistar rat scopolamine-induced cognition impairment model assessed as total exploration time at 1 umol/100 g body weight, ip treated for 5 mins prior to scopolamine-challenge by eight-arm radial maze test relative to control; assay type: functional
Summary of the method: (§2)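 Female 60-day-old Wistar rats (Han:Wist) trained in an eight-arm radial maze to error-free trials under 60 s on three consecutive days; each animal served as its own control. Test agent given i.p. in saline 5 min before scopolamine (0.05 mg/100 g b. wt., i.p. in saline). Errors plus baits not found after 10 min, and total searching time, recorded before and 20, 60, 120 min after scopolamine; n = 14, mean ± SEM.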

Acetylcholinesterase = Acetylcholinesterase (Electrophorus electricus, UniProt O42275); experiment: Inhibition of electric eel AChE using acetylthiocholine iodide as substrate preincubated for 5 mins followed by substrate addition measured after 5 mins by Ellman's method
Rattus norvegicus [5] = experiment: Toxicity in Wistar rat assessed as change in movement at 1 umol/100 g body weight, ip; assay type: organism-based; settings: in vivo
[6] = Induction of nitric oxide release in PBS at 100 uM at pH 7.4 after 24 hrs by Griess method in presence of rat serum; assay type: physicochemical; settings: pH 7.4, 24 h; summary of the method: as §1
Rattus norvegicus [7] = experiment: Antialzheimer activity in Wistar rat scopolamine-induced cognition impairment model assessed as decrease in amount of errors plus baits not found during exploration at 1 umol/100 g body weight, ip treated for 5 mins prior to scopolamine-challenge measured after 20 to 120 mins by eight-arm radial maze test; assay type: functional, organism-based; summary of the method: as §2
[8] = target: Amyloid-beta precursor protein (Homo sapiens) (UniProt P05067); experiment: Inhibition of amyloid beta (1 to 42) aggregation (unknown origin) at 5 to 100 uM after 1 hr by thioflavin T fluorescence assay
Summary of the method: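 Aβ42 stock 200 μM in DMSO, centrifuged 12,000 rpm 10 min; supernatant used. ThT in 50 mM glycine-NaOH pH 8.5 then added. Fluorescence read at ex 430 / em 488 nm. Curcumin as positive control.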

PC-12 = experiment: Neuroprotective activity in rat PC12 cells assessed as decrease in amyloid beta (1 to 42)-induced cytotoxicity at 0.08 to 10 uM after 24 hrs by MTT assay; assay type: functional, cell-based
Summary of the method: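 PC12 cells grown in F-12 with 10% FBS, 37 °C, 5% CO2. Seeded at 2000 cells/well for 24 h. Aβ42 pretreated with HFIP, then brought to 100 μM in medium and held at 4 °C for 24 h. Compound (final […]–10 μM, DMSO <0.5%) given with Aβ42 (final 5 μM) for 24 h. MTT 4 h, formazan read at 540 nm. Expressed as % of control; three independent trials, mean ± SEM.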

Chain of Acetylcholinesterase (O42275 whole entry): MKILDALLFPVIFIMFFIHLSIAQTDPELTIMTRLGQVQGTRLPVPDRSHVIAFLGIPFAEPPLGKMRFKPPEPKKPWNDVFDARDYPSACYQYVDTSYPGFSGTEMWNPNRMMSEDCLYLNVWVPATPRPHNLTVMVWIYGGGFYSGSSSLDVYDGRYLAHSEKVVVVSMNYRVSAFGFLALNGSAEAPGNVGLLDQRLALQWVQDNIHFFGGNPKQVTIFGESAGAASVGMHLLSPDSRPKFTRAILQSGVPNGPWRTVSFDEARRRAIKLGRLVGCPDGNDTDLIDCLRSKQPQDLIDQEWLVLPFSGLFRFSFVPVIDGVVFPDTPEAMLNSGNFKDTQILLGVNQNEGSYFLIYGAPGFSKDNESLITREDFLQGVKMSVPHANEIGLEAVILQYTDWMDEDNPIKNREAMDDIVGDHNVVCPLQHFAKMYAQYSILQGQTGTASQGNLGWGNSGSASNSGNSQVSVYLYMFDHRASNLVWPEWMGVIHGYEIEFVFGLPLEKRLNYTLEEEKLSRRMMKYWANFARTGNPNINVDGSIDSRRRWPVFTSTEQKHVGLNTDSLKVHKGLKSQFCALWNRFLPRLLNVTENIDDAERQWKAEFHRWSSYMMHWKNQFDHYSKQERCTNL
Chain of Cholinesterase (P81908 whole entry): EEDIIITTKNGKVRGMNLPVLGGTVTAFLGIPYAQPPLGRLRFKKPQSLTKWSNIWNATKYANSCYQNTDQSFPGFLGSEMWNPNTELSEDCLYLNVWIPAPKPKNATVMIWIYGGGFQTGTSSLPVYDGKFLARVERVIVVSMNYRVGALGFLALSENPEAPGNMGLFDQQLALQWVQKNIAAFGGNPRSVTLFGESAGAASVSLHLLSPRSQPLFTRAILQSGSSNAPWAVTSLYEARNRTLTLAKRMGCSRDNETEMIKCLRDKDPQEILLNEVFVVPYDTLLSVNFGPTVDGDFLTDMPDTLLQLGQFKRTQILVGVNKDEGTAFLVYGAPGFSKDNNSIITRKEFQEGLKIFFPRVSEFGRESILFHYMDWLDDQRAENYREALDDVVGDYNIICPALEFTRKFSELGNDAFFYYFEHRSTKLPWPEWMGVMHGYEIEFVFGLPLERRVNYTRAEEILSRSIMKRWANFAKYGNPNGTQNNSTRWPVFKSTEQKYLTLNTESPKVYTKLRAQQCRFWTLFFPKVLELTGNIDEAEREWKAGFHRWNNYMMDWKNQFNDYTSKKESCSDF
Chain of Amyloid-beta precursor protein (Homo sapiens) (P05067 whole entry): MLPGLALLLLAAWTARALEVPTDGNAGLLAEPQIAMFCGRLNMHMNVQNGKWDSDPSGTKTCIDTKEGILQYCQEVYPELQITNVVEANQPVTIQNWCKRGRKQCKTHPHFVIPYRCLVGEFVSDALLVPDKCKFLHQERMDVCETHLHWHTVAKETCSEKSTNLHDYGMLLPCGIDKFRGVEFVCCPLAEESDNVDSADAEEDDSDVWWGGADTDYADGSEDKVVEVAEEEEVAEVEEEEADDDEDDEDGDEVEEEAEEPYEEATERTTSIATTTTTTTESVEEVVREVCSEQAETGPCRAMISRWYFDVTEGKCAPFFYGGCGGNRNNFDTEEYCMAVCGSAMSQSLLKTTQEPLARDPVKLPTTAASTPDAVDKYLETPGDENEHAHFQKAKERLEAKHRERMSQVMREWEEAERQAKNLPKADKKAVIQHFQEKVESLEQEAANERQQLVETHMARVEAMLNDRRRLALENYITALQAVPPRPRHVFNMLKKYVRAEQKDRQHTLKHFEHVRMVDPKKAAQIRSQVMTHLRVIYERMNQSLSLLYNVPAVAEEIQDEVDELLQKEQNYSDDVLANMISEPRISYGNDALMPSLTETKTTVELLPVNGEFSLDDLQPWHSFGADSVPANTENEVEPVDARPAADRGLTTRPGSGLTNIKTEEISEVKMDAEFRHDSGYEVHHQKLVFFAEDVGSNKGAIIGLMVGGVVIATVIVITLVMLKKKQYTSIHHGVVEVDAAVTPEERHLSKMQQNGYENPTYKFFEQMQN

| SMILES | Activity (Rattus norvegicus [1]) | IC50 (Cholinesterase) [µM] | Ratio IC50 [2] | Activity [3] [%] | Time (Rattus norvegicus [4]) [s] | IC50 (Acetylcholinesterase) [µM] | Activity (Rattus norvegicus [5]) | Activity [6] | Activity (Rattus norvegicus [7]) | inhibition [8] | Activity (PC-12) | Activity (Rattus norvegicus [4]) |
| --- | --- | --- | --- | --- | --- | --- | --- | --- | --- | --- | --- | --- |
| COc1ccc2c(c1)[nH]c1cccc(CN(C(=O)CCO[N+](=O)[O-])C(C)C)c12 | Non-toxic | 2.5 | 0.88 | 4.8 | 107 | 2.21 | Non-toxic | Active | Active | – | – | – |
| COc1ccc2c3c1O[C@H]1C[C@@H](O)C=C[C@@]31CCN(C)C2 | – | – | – | – | – | – | – | – | inactive | inactive | inactive | inactive |
